Drawing on ChEMBL document CHEMBL1138520, “Molecular and conformational determinants of pituitary adenylate cyclase-activating polypeptide (PACAP) for activation of the PAC1 receptor” (J Med Chem, 2009), this text covers IC50, Emax and EC50 for nine molecules.

pEC50, pIC50: −log10 of the molar value. Where a SMILES comes first, the peptide text is derived from it. [ ]: non-standard residue; d: D form. ξ: configuration not given here. Bip = N[C@@H](Cc1ccc(-c2ccccc2)cc1)C(=O)O; Hyp = O=C(O)[C@@H]1C[C@@H](O)CN1; ξTic = O=C(O)C1Cc2ccccc2CN1

The target of assay [1] is T1, Pituitary adenylate cyclase-activating polypeptide type I receptor (Homo sapiens, UniProt P41586). In words: Displacement of [125I]Ac-PACAP27 from human recombinant PAC1 receptor expressed in CHO cells by gamma- counter. The class given is cell-based.
Target sequence in this assay (P41586 whole entry): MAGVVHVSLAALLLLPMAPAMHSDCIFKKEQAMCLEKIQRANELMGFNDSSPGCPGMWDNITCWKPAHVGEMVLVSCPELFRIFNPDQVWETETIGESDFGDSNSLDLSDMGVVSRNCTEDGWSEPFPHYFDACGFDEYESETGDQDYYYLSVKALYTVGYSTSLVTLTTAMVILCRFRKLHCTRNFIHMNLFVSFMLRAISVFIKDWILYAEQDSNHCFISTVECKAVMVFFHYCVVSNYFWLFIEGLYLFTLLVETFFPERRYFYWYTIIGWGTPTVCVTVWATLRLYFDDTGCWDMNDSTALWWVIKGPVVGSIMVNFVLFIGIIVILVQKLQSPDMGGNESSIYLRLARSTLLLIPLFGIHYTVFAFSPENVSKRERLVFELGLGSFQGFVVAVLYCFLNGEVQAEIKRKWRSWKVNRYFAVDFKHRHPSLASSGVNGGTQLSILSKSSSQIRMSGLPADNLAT
Assay [2] addresses T1, Pituitary adenylate cyclase-activating polypeptide type I receptor. In words: Agonist activity at human recombinant PAC1 receptor expressed in CHO cells assessed as PACAP38-induced calcium mobilization by FLIPR assay relative to PACAP38. The class given is functional, cell-based. The method, boiled down: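 CHO cells stably expressing recombinant human PAC1, plated 24 h before assay, loaded with fluo-4 AM for 60 min at 37 °C in the dark, then rinsed into HBSS for 15 min at 37 °C. Peptide was added 18 s into a 150 s read (ex 480/em 525 nm), at final concentrations of 1 × 10-12 to 1 × 10^-5 M. Response was normalised to 1 × 10^-5 M PACAP38 on each plate. EC50 and efficacy came from nonlinear regression; 4-10 independent assays in duplicate.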
Background: Calcium assays in cells follow changes in intracellular calcium, usually with a dye or a luminescent sensor.
Target sequence in this assay (P41586 21-468 limits assumed): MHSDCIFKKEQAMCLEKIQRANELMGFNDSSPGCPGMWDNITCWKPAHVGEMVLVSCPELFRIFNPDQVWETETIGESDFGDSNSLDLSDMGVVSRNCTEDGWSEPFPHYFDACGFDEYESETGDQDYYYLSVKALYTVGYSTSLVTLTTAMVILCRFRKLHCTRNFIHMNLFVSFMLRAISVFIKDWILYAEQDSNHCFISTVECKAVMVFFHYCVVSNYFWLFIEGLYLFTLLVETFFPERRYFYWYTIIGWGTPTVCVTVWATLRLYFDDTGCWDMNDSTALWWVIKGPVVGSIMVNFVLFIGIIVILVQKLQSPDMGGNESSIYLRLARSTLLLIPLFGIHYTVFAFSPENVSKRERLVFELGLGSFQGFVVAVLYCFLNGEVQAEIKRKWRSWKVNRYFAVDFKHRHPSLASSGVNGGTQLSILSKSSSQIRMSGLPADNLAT

Assay [3] has the same target. In words: Agonist activity at human recombinant PAC1 receptor expressed in CHO cells assessed as PACAP38-induced calcium mobilization by FLIPR assay. The class given is functional, cell-based. The method in brief: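 CHO cells stably expressing recombinant human PAC1, plated 24 h before assay, loaded with fluo-4 AM for 60 min at 37 °C in the dark, then rinsed into HBSS for 15 min at 37 °C. EC50 and efficacy came from nonlinear regression; 4-10 independent assays in duplicate.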
Target sequence in this assay (P41586 whole entry): as the sequence (P41586 whole entry) above

The term pIC50 denotes the negative decadic logarithm of the IC50, by convention in mol/L. What is called Emax is the size of the effect at its maximum, as opposed to the concentration needed. In general, pEC50 refers to −log10 of the EC50, conventionally taken in molar units. For `CC[C@H](C)[C@H](NC(=O)CNC(=O)[C@H](CC(=O)O)NC(=O)[C@H](CO)NC(=O)[C@@H](N)Cc1cnc[nH]1)C(=O)N[C@@H](Cc1ccccc1)C(=O)N(C)[C@H](C(=O)N[C@@H](CC(=O)O)C(=O)N[C@@H](CO)C(=O)N[C@@H](Cc1ccc(O)cc1)C(=O)N[C@@H](CO)C(=O)N[C@@H](CCCNC(=N)N)C(=O)N[C@@H](Cc1ccc(O)cc1)C(=O)N[C@@H](CCCNC(=N)N)C(=O)N[C@@H](CCCCN)C(=O)N[C@@H](CCC(N)=O)C(=O)N[C@@H](CCSC)C(=O)N[C@@H](C)C(=O)N[C@H](C(=O)N[C@@H](CCCCN)C(=O)N[C@@H](CCCCN)C(=O)N[C@@H](Cc1ccc(O)cc1)C(=O)N[C@@H](CC(C)C)C(=O)N[C@@H](C)C(=O)N[C@@H](C)C(=O)N[C@H](C(=O)N[C@@H](CC(C)C)C(N)=O)C(C)C)C(C)C)[C@@H](C)O`, the pIC50 in assay [1] was 5.69. In addition, the Emax in assay [2] worked out at 35.4%. Further, the pEC50 in assay [3] was 5.67.

On to `CC[C@H](C)[C@H](NC(=O)CNC(=O)[C@H](CC(=O)O)NC(=O)[C@H](CO)NC(=O)[C@@H](N)Cc1cnc[nH]1)C(=O)N1Cc2ccccc2CC1C(=O)N[C@H](C(=O)N[C@@H](CC(=O)O)C(=O)N[C@@H](CO)C(=O)N[C@@H](Cc1ccc(O)cc1)C(=O)N[C@@H](CO)C(=O)N[C@@H](CCCNC(=N)N)C(=O)N[C@@H](Cc1ccc(O)cc1)C(=O)N[C@@H](CCCNC(=N)N)C(=O)N[C@@H](CCCCN)C(=O)N[C@@H](CCC(N)=O)C(=O)N[C@@H](CCSC)C(=O)N[C@@H](C)C(=O)N[C@H](C(=O)N[C@@H](CCCCN)C(=O)N[C@@H](CCCCN)C(=O)N[C@@H](Cc1ccc(O)cc1)C(=O)N[C@@H](CC(C)C)C(=O)N[C@@H](C)C(=O)N[C@@H](C)C(=O)N[C@H](C(=O)N[C@@H](CC(C)C)C(N)=O)C(C)C)C(C)C)[C@@H](C)O` (some centres not stated), for which the pIC50 in assay [1] was 5.66. For the same molecule, the Emax in assay [2] was 65.9%. Further, in assay [3], the pEC50 was 6.25.

In the case of `CC[C@H](C)[C@H](NC(=O)CNC(=O)[C@H](CC(=O)O)NC(=O)[C@H](CO)NC(=O)[C@@H](N)Cc1cnc[nH]1)C(=O)N[C@@H](Cc1ccc(O)cc1)C(=O)N[C@H](C(=O)N[C@@H](CC(=O)O)C(=O)N[C@@H](CO)C(=O)N[C@@H](Cc1ccc(O)cc1)C(=O)N[C@@H](CO)C(=O)N[C@@H](CCCNC(=N)N)C(=O)N[C@@H](Cc1ccc(O)cc1)C(=O)N[C@@H](CCCNC(=N)N)C(=O)N[C@@H](CCCCN)C(=O)N[C@@H](CCC(N)=O)C(=O)N[C@@H](CCSC)C(=O)N[C@@H](C)C(=O)N[C@H](C(=O)N[C@@H](CCCCN)C(=O)N[C@@H](CCCCN)C(=O)N[C@@H](Cc1ccc(O)cc1)C(=O)N[C@@H](CC(C)C)C(=O)N[C@@H](C)C(=O)N[C@@H](C)C(=O)N[C@H](C(=O)N[C@@H](CC(C)C)C(N)=O)C(C)C)C(C)C)[C@@H](C)O`, the pIC50 in assay [1] was 8.10. For the same molecule, the Emax in assay [2] was determined as 108%. The pEC50 in assay [3] was 8.11.

Take `CC[C@H](C)[C@H](NC(=O)CNC(=O)[C@H](CC(=O)O)NC(=O)[C@H](CO)NC(=O)[C@@H](N)Cc1cnc[nH]1)C(=O)N1Cc2ccccc2CC1C(=O)N[C@H](C(=O)N[C@@H](CC(=O)O)C(=O)N[C@@H](CO)C(=O)N[C@@H](Cc1ccc(O)cc1)C(=O)N[C@@H](CO)C(=O)N[C@@H](CCCNC(=N)N)C(=O)N[C@@H](Cc1ccc(O)cc1)C(=O)N[C@@H](CCCNC(=N)N)C(=O)N[C@@H](CCCCN)C(=O)N[C@@H](CCC(N)=O)C(=O)N[C@@H](CCSC)C(=O)N[C@@H](C)C(=O)N[C@H](C(=O)N[C@@H](CCCCN)C(=O)N[C@@H](CCCCN)C(=O)N[C@@H](Cc1ccc(O)cc1)C(=O)N[C@@H](CC(C)C)C(=O)N[C@@H](C)C(=O)N[C@@H](C)C(=O)N[C@H](C(=O)N[C@@H](CC(C)C)C(=O)NCC(=O)N[C@@H](CCCCN)C(=O)N[C@@H](CCCNC(=N)N)C(=O)N[C@@H](Cc1ccc(O)cc1)C(=O)N[C@@H](CCCCN)C(=O)N[C@@H](CCC(N)=O)C(=O)N[C@@H](CCCNC(=N)N)C(=O)N[C@H](C(=O)N[C@@H](CCCCN)C(=O)N[C@@H](CC(N)=O)C(=O)N[C@@H](CCCCN)C(N)=O)C(C)C)C(C)C)C(C)C)[C@@H](C)O` (some centres not stated) (H-HSDGI[ξTic]TDSYSRYRKQMAVKKYLAAVLGKRYKQRVKNK-NH2): in assay [1], the pIC50 was 5.85. In addition, the maximum response (Emax) in assay [2] is 69.6%. The pEC50 in assay [3] was 5.40.

In the case of `CC[C@H](C)[C@H](NC(=O)CNC(=O)[C@H](CC(=O)O)NC(=O)[C@H](CO)NC(=O)[C@@H](N)Cc1cnc[nH]1)C(=O)N[C@@H](Cc1ccc(-c2ccccc2)cc1)C(=O)N[C@H](C(=O)N[C@@H](CC(=O)O)C(=O)N[C@@H](CO)C(=O)N[C@@H](Cc1ccc(O)cc1)C(=O)N[C@@H](CO)C(=O)N[C@@H](CCCNC(=N)N)C(=O)N[C@@H](Cc1ccc(O)cc1)C(=O)N[C@@H](CCCNC(=N)N)C(=O)N[C@@H](CCCCN)C(=O)N[C@@H](CCC(N)=O)C(=O)N[C@@H](CCSC)C(=O)N[C@@H](C)C(=O)N[C@H](C(=O)N[C@@H](CCCCN)C(=O)N[C@@H](CCCCN)C(=O)N[C@@H](Cc1ccc(O)cc1)C(=O)N[C@@H](CC(C)C)C(=O)N[C@@H](C)C(=O)N[C@@H](C)C(=O)N[C@H](C(=O)N[C@@H](CC(C)C)C(=O)NCC(=O)N[C@@H](CCCCN)C(=O)N[C@@H](CCCNC(=N)N)C(=O)N[C@@H](Cc1ccc(O)cc1)C(=O)N[C@@H](CCCCN)C(=O)N[C@@H](CCC(N)=O)C(=O)N[C@@H](CCCNC(=N)N)C(=O)N[C@H](C(=O)N[C@@H](CCCCN)C(=O)N[C@@H](CC(N)=O)C(=O)N[C@@H](CCCCN)C(N)=O)C(C)C)C(C)C)C(C)C)[C@@H](C)O` (H-HSDGI[Bip]TDSYSRYRKQMAVKKYLAAVLGKRYKQRVKNK-NH2), the pIC50 in assay [1] is 8.27. The Emax in assay [2] was 105%. For the same molecule, the pEC50 in assay [3] is 8.96.

As for `CC[C@H](C)[C@H](NC(=O)CNC(=O)[C@H](CC(=O)O)NC(=O)[C@@H]1C[C@@H](O)CN1C(=O)[C@@H](N)Cc1cnc[nH]1)C(=O)N[C@@H](Cc1ccccc1)C(=O)N[C@H](C(=O)N[C@@H](CC(=O)O)C(=O)N[C@@H](CO)C(=O)N[C@@H](Cc1ccc(O)cc1)C(=O)N[C@@H](CO)C(=O)N[C@@H](CCCNC(=N)N)C(=O)N[C@@H](Cc1ccc(O)cc1)C(=O)N[C@@H](CCCNC(=N)N)C(=O)N[C@@H](CCCCN)C(=O)N[C@@H](CCC(N)=O)C(=O)N[C@@H](CCSC)C(=O)N[C@@H](C)C(=O)N[C@H](C(=O)N[C@@H](CCCCN)C(=O)N[C@@H](CCCCN)C(=O)N[C@@H](Cc1ccc(O)cc1)C(=O)N[C@@H](CC(C)C)C(=O)N[C@@H](C)C(=O)N[C@@H](C)C(=O)N[C@H](C(=O)N[C@@H](CC(C)C)C(=O)NCC(=O)N[C@@H](CCCCN)C(=O)N[C@@H](CCCNC(=N)N)C(=O)N[C@@H](Cc1ccc(O)cc1)C(=O)N[C@@H](CCCCN)C(=O)N[C@@H](CCC(N)=O)C(=O)N[C@@H](CCCNC(=N)N)C(=O)N[C@H](C(=O)N[C@@H](CCCCN)C(=O)N[C@@H](CC(N)=O)C(=O)N[C@@H](CCCCN)C(N)=O)C(C)C)C(C)C)C(C)C)[C@@H](C)O` (H-H[Hyp]DGIFTDSYSRYRKQMAVKKYLAAVLGKRYKQRVKNK-NH2), in assay [1], the pIC50 was 8.07. Moreover, the Emax in assay [2] stood at 94%. Further, the pEC50 in assay [3] was 9.15.

With `CC[C@H](C)[C@H](NC(=O)CNC(=O)[C@H](CC(=O)O)NC(=O)[C@H](CO)NC(=O)[C@@H](N)Cc1cnc[nH]1)C(=O)N[C@@H](Cc1ccc(-c2ccccc2)cc1)C(=O)N[C@H](C(=O)N[C@@H](CC(=O)O)C(=O)N[C@@H](CO)C(=O)N[C@@H](Cc1ccc(O)cc1)C(=O)N[C@@H](CO)C(=O)N[C@@H](CCCNC(=N)N)C(=O)N[C@@H](Cc1ccc(O)cc1)C(=O)N[C@@H](CCCNC(=N)N)C(=O)N[C@@H](CCCCN)C(=O)N[C@@H](CCC(N)=O)C(=O)N[C@@H](CCSC)C(=O)N[C@@H](C)C(=O)N[C@H](C(=O)N[C@@H](CCCCN)C(=O)N[C@@H](CCCCN)C(=O)N[C@@H](Cc1ccc(O)cc1)C(=O)N[C@@H](CC(C)C)C(=O)N[C@@H](C)C(=O)N[C@@H](C)C(=O)N[C@H](C(=O)N[C@@H](CC(C)C)C(N)=O)C(C)C)C(C)C)[C@@H](C)O`, the pIC50 in assay [1] was 8.35. Further, in assay [2], the Emax was determined as 104%. The pEC50 in assay [3] is 9.00.

For the molecule `CSCC[C@H](NC(=O)[C@H](CCC(N)=O)NC(=O)[C@H](CCCCN)NC(=O)[C@H](CCCNC(=N)N)NC(=O)[C@H](Cc1ccc(O)cc1)NC(=O)[C@H](CCCNC(=N)N)NC(=O)[C@H](CO)NC(=O)[C@H](Cc1ccc(O)cc1)NC(=O)[C@H](CO)NC(=O)[C@H](CC(=O)O)NC(=O)[C@@H](NC(=O)[C@H](Cc1ccccc1)NC(=O)[C@H](C)NC(=O)CNC(=O)[C@H](CC(=O)O)NC(=O)[C@H](CO)NC(=O)[C@@H](N)Cc1cnc[nH]1)[C@@H](C)O)C(=O)N[C@@H](C)C(=O)N[C@H](C(=O)N[C@@H](CCCCN)C(=O)N[C@@H](CCCCN)C(=O)N[C@@H](Cc1ccc(O)cc1)C(=O)N[C@@H](CC(C)C)C(=O)N[C@@H](C)C(=O)N[C@@H](C)C(=O)N[C@H](C(=O)N[C@@H](CC(C)C)C(N)=O)C(C)C)C(C)C`, the pIC50 in assay [1] is 7.22. In assay [2], the Emax amounted to 99.2%. In addition, the pEC50 in assay [3] is 7.40.

In the case of `CC[C@H](C)[C@H](NC(=O)CNC(=O)[C@H](CC(=O)O)NC(=O)[C@H](CO)NC(=O)[C@@H](N)Cc1cnc[nH]1)C(=O)N[C@@H](CC1CCCCC1)C(=O)N[C@H](C(=O)N[C@@H](CC(=O)O)C(=O)N[C@@H](CO)C(=O)N[C@@H](Cc1ccc(O)cc1)C(=O)N[C@@H](CO)C(=O)N[C@@H](CCCNC(=N)N)C(=O)N[C@@H](Cc1ccc(O)cc1)C(=O)N[C@@H](CCCNC(=N)N)C(=O)N[C@@H](CCCCN)C(=O)N[C@@H](CCC(N)=O)C(=O)N[C@@H](CCSC)C(=O)N[C@@H](C)C(=O)N[C@H](C(=O)N[C@@H](CCCCN)C(=O)N[C@@H](CCCCN)C(=O)N[C@@H](Cc1ccc(O)cc1)C(=O)N[C@@H](CC(C)C)C(=O)N[C@@H](C)C(=O)N[C@@H](C)C(=O)N[C@H](C(=O)N[C@@H](CC(C)C)C(N)=O)C(C)C)C(C)C)[C@@H](C)O`, the pIC50 in assay [1] is 7.96. Further, the Emax in assay [2] amounted to 105%. For the same molecule, in assay [3], the pEC50 was 8.08.
